Activity data for three compounds are collected here from ChEMBL document CHEMBL1152541, “Staurosporine tethered peptide ligands that target cAMP-dependent protein kinase (PKA): optimization and selectivity profiling” (Bioorg Med Chem, 2009).

SMILES strings stand for the structures. *1 amine or outer side, *2 acyl side, *3 side chain or, on linkers, in order; H or OH if unused. Where a SMILES comes first, the peptide text is derived from it. Bridges are numbered along the chain shown (N, C = ends). [ ]: non-standard residue; d: D form. The star is where a group is joined. Staurosporine = CO[C@@H]1[C@H](N(C)*)C[C@H]2O[C@]1(C)n1c3ccccc3c3c4c(c5c6ccccc6n2c5c31)C(=O)NC4; Suc = O=C(CCC(=O)[*:2])[*:1]; Dap = NC[C@H](N)C(=O)O; βAla = NCCC(=O)O

Assay [1] concerns the target Dual specificity tyrosine-phosphorylation-regulated kinase 1B (Homo sapiens) (UniProt Q9Y463). The assay is described as follows: Binding affinity to human DYRK1B at 500 nM by cell-based competition binding assay relative to control in presence of DTT. Put shortly:
(§1)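 Commercial (Ambit) competitive kinase-binding panel of 90 kinases measured the binding profile. Run under reducing conditions of 7.5 mM DTT. Binding is expressed relative to control.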

Assay [2] concerns the target Receptor tyrosine-protein kinase erbB-4 (Homo sapiens) (UniProt Q15303). The assay can be described thus: Binding affinity to human ERBB4 at 500 nM by cell-based competition binding assay relative to control in presence of DTT. Put shortly:
as §1

Assay [3] addresses RAC-alpha serine/threonine-protein kinase (Homo sapiens) (UniProt P31749). The assay can be described thus: Binding affinity to human AKT1 at 500 nM by cell-based competition binding assay relative to control in presence of DTT. Put shortly: (§2)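 Kinase binding profiling ran on a commercial (Ambit) competitive binding screen against a panel of 90 kinases. The screen used reducing conditions with 7.5 mM DTT. To withstand the DTT, the bivalent ligand was tested as its amide isostere, with the disulfide replaced. A staurosporine derivative carrying a 3 β-alanine linker was run as the reference compound.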

Assay [4] deals with MAP/microtubule affinity-regulating kinase 3 (Homo sapiens) (UniProt P27448). The assay can be described thus: Binding affinity to human MARK3 at 500 nM by cell-based competition binding assay relative to control in presence of DTT. Summed up: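 Kinase binding profile from a commercial panel of 90 kinases, run as a competitive binding assay. The panel was screened under reducing conditions of 7.5 mM DTT. Signal was compared with the untreated control.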

In assay [5] the target is Dual specificity mitogen-activated protein kinase kinase 2 (Homo sapiens) (UniProt P36507). The assay can be described thus: Binding affinity to human MEK2 at 500 nM by cell-based competition binding assay relative to control in presence of DTT.
Assay [6] concerns the target Serine/threonine-protein kinase PAK 2 (Homo sapiens) (UniProt Q13177). The assay is described as follows: Binding affinity to human PAK2 at 500 nM by cell-based competition binding assay relative to control in presence of DTT.
Assay [7] deals with Mitogen-activated protein kinase 10 (Homo sapiens) (UniProt P53779). The assay is described as follows: Binding affinity to human JNK3 at 200 nM by cell-based competition binding assay relative to control in presence of DTT. Put shortly: (§3)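 Competition binding screen (Ambit) across a panel of 90 kinases, scoring test ligand displacement of each kinase's binding relative to control. The screen ran under reducing conditions with 7.5 mM DTT.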

In assay [8] the target is MAP kinase-interacting serine/threonine-protein kinase 1 (Homo sapiens) (UniProt Q9BUB5). The assay can be described thus: Binding affinity to human MKNK1 at 200 nM by cell-based competition binding assay relative to control in presence of DTT.
The target in assay [9] is Platelet-derived growth factor receptor beta (Homo sapiens) (UniProt P09619). The assay can be described thus: Binding affinity to human PDGFRbeta at 200 nM by cell-based competition binding assay relative to control in presence of DTT.
For assay [10], the target named is T1, Activin receptor type-1B (Homo sapiens) (UniProt P36896).
T1 sequence (whole entry): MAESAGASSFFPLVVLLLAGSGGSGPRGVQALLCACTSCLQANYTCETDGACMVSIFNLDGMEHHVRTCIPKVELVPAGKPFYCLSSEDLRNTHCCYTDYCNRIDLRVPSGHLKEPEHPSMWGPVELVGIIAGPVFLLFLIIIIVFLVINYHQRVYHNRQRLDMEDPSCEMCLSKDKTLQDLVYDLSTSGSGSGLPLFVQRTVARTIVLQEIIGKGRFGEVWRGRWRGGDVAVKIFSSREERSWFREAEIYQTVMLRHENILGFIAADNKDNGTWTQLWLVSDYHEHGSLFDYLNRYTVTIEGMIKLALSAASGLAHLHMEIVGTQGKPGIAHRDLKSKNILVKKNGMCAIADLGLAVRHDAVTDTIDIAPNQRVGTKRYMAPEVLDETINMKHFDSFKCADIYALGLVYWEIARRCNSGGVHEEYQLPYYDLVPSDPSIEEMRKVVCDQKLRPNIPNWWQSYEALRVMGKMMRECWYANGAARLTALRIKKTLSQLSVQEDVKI
The assay can be described thus: Binding affinity to human ACVR1B at 200 nM by cell-based competition binding assay relative to control in presence of DTT. Put shortly: as §2

The target in assay [11] is RAC-beta serine/threonine-protein kinase (Homo sapiens) (UniProt P31751). The assay is described as follows: Binding affinity to human AKT2 at 200 nM by cell-based competition binding assay relative to control in presence of DTT. Put shortly: as §2
The target of assay [12] is ALK tyrosine kinase receptor (Homo sapiens) (UniProt Q9UM73). The assay can be described thus: Binding affinity to human ALK at 200 nM by cell-based competition binding assay relative to control in presence of DTT. Put shortly:
as §2

The target of assay [13] is Serine/threonine-protein kinase PLK1 (Homo sapiens) (UniProt P53350). The assay can be described thus: Binding affinity to human PLK1 at 200 nM by cell-based competition binding assay relative to control in presence of DTT.
The target in assay [14] is High affinity nerve growth factor receptor (Homo sapiens) (UniProt P04629). The assay can be described thus: Binding affinity to human TRKA at 200 nM by cell-based competition binding assay relative to control in presence of DTT.
For assay [15], the target named is Vascular endothelial growth factor receptor 2 (Homo sapiens) (UniProt P35968). The assay can be described thus: Binding affinity to human VEGFR2 at 200 nM by cell-based competition binding assay relative to control in presence of DTT.
The target in assay [16] is Aurora kinase B (Homo sapiens) (UniProt Q96GD4). The assay can be described thus: Binding affinity to human aurora kinase B at 50 nM by cell-based competition binding assay relative to control in presence of DTT.
Assay [17] concerns the target Casein kinase I isoform delta (Homo sapiens) (UniProt P48730). The assay is described as follows: Binding affinity to human CSNK1D at 50 nM by cell-based competition binding assay relative to control in presence of DTT. Put shortly:
as §1

The target of assay [18] is MAP kinase-activated protein kinase 2 (Homo sapiens) (UniProt P49137). The assay is described as follows: Binding affinity to human MAPKAPK2 at 50 nM by cell-based competition binding assay relative to control in presence of DTT. Put shortly: as §3
Assay [19] addresses MAP kinase-interacting serine/threonine-protein kinase 1 (Homo sapiens) (UniProt Q9BUB5). The assay can be described thus: Binding affinity to human MKNK1 at 50 nM by cell-based competition binding assay relative to control in presence of DTT.
Assay [20] concerns the target MAP kinase-interacting serine/threonine-protein kinase 2 (Homo sapiens) (UniProt Q9HBH9). The assay is described as follows: Binding affinity to human MKNK2 at 50 nM by cell-based competition binding assay relative to control in presence of DTT.
Assay [21] has as its target Mitogen-activated protein kinase 11 (Homo sapiens) (UniProt Q15759). The assay is described as follows: Binding affinity to human p38beta at 50 nM by cell-based competition binding assay relative to control in presence of DTT.
The target in assay [22] is RAF proto-oncogene serine/threonine-protein kinase (Homo sapiens) (UniProt P04049). The assay is described as follows: Binding affinity to human RAF1 at 50 nM by cell-based competition binding assay relative to control in presence of DTT.
Assay [23] concerns the target Vascular endothelial growth factor receptor 2 (Homo sapiens) (UniProt P35968). The assay is described as follows: Binding affinity to human VEGFR2 at 50 nM by cell-based competition binding assay relative to control in presence of DTT.
Assay [24] concerns the target Tyrosine-protein kinase ABL1 (Homo sapiens) (UniProt P00519). The assay can be described thus: Binding affinity to human ABL1 at 50 nM by cell-based competition binding assay relative to control in presence of DTT. Put shortly:
as §2

Sequence of Vascular endothelial growth factor receptor 2 (Homo sapiens) (P35968 whole entry): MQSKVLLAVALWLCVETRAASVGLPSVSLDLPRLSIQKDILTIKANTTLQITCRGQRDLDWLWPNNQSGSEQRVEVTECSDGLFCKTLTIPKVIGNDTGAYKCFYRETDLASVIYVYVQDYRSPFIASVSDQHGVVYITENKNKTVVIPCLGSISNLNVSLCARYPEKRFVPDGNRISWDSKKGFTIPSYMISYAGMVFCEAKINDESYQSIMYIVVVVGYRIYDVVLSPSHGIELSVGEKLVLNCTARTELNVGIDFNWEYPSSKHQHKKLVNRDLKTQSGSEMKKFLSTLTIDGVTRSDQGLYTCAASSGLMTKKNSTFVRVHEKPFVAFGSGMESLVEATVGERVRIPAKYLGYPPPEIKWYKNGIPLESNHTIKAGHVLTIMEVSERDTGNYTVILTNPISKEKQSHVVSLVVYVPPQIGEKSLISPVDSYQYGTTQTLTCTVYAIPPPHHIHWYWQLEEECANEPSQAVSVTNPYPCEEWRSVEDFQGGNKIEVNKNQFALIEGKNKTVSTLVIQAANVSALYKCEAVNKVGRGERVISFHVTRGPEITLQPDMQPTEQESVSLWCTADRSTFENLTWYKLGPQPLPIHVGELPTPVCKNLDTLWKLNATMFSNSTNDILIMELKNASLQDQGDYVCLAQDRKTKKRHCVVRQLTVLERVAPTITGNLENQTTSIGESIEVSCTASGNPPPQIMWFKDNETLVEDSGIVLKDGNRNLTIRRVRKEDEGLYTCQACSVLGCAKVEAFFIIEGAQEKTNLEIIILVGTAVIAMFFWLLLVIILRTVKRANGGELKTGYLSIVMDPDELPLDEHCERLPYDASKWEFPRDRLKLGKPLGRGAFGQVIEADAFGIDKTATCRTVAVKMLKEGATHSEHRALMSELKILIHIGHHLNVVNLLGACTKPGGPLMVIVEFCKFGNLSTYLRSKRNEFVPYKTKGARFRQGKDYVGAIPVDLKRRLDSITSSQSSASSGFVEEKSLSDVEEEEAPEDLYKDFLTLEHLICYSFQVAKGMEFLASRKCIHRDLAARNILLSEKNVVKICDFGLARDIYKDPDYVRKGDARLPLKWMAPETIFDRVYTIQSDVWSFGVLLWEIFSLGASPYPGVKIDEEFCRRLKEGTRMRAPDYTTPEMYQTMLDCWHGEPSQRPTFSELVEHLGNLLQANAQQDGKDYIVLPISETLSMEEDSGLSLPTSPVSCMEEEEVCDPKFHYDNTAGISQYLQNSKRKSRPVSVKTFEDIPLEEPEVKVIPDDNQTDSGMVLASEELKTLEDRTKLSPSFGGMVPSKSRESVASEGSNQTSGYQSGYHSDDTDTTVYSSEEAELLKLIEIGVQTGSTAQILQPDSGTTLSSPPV
Sequence of MAP kinase-interacting serine/threonine-protein kinase 1 (Homo sapiens) (Q9BUB5 whole entry, looked up): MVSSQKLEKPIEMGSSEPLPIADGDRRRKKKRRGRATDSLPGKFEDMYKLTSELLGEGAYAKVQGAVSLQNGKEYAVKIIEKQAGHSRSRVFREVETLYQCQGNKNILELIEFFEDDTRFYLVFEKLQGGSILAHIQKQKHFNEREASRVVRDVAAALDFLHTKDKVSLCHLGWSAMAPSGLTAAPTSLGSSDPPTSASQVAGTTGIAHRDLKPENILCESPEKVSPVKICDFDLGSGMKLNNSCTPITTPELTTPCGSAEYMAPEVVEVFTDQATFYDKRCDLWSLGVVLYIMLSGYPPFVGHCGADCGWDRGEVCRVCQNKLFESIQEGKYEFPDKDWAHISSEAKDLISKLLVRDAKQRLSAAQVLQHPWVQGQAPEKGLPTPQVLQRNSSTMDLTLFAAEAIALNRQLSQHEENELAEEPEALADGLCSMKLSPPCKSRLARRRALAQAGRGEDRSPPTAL
Sequence of MAP/microtubule affinity-regulating kinase 3 (Homo sapiens) (P27448 whole entry, looked up): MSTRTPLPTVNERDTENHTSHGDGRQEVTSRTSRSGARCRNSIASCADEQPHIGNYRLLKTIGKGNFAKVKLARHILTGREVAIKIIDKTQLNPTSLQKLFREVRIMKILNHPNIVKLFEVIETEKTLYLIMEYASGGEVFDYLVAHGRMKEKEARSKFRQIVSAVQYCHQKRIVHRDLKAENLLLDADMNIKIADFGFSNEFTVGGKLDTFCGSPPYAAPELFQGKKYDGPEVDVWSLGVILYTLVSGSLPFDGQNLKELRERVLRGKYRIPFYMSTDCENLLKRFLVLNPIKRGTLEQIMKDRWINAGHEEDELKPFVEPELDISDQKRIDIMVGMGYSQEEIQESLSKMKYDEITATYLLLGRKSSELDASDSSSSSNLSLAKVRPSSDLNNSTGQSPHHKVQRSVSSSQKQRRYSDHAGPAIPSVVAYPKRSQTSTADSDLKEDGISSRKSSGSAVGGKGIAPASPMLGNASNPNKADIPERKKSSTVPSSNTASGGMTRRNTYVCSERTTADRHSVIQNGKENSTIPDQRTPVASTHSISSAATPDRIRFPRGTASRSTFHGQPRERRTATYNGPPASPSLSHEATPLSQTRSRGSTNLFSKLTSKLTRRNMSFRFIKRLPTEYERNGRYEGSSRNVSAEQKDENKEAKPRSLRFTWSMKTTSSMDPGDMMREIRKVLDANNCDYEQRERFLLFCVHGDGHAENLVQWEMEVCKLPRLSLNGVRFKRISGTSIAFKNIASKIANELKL
Sequence of ALK tyrosine kinase receptor (Homo sapiens) (Q9UM73 19-1620 limits assumed): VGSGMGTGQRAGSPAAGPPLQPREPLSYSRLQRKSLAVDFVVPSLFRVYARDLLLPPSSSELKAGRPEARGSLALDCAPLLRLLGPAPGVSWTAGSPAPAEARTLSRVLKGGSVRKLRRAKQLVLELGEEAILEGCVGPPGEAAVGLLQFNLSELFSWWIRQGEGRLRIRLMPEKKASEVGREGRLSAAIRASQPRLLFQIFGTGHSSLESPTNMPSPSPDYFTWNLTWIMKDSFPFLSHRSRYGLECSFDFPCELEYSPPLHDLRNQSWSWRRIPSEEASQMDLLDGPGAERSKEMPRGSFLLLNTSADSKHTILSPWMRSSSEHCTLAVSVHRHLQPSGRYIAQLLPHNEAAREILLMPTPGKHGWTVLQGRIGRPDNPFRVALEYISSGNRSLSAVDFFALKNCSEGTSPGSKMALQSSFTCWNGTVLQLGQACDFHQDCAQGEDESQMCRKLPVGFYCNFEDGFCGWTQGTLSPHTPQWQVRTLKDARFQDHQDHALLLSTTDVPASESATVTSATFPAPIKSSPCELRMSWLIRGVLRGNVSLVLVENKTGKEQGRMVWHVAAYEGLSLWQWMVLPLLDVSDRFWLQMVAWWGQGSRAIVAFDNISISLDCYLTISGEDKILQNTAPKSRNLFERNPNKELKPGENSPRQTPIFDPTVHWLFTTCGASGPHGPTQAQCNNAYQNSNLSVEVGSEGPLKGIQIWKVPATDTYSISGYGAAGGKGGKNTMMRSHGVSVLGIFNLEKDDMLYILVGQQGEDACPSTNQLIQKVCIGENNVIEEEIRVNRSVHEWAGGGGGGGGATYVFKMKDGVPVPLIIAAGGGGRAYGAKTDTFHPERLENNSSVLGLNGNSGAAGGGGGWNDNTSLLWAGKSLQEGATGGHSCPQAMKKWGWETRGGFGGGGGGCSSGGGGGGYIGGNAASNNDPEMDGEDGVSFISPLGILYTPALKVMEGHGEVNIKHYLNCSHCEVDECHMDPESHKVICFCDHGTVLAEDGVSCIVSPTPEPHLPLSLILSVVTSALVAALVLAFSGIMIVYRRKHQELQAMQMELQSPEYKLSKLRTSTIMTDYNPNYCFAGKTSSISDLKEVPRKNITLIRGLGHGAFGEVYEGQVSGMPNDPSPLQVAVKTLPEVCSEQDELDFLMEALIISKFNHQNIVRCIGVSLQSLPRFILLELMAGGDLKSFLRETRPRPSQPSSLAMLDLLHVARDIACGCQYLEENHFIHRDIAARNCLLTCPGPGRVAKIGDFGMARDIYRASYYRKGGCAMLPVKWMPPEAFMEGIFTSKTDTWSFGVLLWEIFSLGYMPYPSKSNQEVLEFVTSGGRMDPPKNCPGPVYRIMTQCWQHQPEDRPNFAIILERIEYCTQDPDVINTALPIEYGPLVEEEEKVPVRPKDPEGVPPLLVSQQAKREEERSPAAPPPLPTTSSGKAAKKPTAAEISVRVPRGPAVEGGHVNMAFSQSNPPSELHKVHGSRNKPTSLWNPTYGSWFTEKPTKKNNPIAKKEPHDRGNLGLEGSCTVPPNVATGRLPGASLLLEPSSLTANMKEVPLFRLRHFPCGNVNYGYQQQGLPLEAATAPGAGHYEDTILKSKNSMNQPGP
Sequence of High affinity nerve growth factor receptor (Homo sapiens) (P04629 33-796 limits assumed): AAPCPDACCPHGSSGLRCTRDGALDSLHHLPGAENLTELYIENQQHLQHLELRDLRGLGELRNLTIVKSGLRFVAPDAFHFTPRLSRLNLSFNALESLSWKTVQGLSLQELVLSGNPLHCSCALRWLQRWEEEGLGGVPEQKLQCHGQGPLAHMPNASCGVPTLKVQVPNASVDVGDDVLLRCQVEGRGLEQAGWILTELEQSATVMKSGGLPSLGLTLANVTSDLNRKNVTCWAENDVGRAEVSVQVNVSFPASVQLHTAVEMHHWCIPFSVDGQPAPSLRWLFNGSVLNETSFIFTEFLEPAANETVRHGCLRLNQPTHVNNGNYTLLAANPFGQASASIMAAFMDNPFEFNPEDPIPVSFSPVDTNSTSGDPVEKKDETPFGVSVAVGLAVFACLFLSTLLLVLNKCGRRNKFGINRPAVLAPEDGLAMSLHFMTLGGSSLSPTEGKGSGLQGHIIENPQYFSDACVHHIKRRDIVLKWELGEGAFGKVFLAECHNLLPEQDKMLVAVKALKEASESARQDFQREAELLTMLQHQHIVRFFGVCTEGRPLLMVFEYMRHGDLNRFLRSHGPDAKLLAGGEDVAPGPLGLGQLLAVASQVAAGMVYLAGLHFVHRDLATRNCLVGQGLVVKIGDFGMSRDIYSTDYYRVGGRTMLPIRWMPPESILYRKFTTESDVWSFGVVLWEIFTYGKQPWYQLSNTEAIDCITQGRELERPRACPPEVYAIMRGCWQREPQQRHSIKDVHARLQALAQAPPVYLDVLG

As to `CO[C@@H]1[C@H](N(C)C(=O)CCC(=O)NCCC(=O)NCCC(=O)NCCC(N)=O)C[C@H]2O[C@]1(C)n1c3ccccc3c3c4c(c5c6ccccc6n2c5c31)C(=O)NC4`, the Activity in assay [1] is 5.6%; in assay [2], 70%; in assay [3], 100%; in assay [4], 16%; in assay [5] it was 86%; in [6] it was 14%.
Take `CO[C@@H]1[C@H](N(C)C(=O)CCC(=O)NCCC(=O)NCCC(=O)NCCC(=O)NCCC(=O)NCCC(=O)NCCC(=O)NCCC(=O)N[C@H]2CSSC[C@@H](C(=O)NCC(N)=O)NC(=O)CNC(=O)[C@H](Cc3ccccc3)NC(=O)[C@H](C(C)C)NC(=O)[C@H](CCCNC(=N)N)NC(=O)[C@H](Cc3ccccc3)NC(=O)[C@H](C(C)C)NC2=O)C[C@H]2O[C@]1(C)n1c3ccccc3c3c4c(c5c6ccccc6n2c5c31)C(=O)NC4` ({Staurosporine-Suc-βAla-βAla-βAla-βAla-βAla-βAla-βAla}-CVFRVFGCG-NH2; disulfide 1-8): the Activity in assay [7] came out at 65%; in assay [8] it was 96%; in assay [9], 3.2%; in [10], 95%; in assay [11] it was 100%; in assay [12], 60%. In addition, the figures for the Activity in assay [13], in [14] and in assay [15] were 95%, 57% and 73%, respectively.
Turning to `CO[C@@H]1[C@H](N(C)C(=O)CCC(=O)NCCC(=O)NCCC(=O)NCCC(=O)NCCC(=O)NCCC(=O)NCCC(=O)NCCC(=O)N[C@H]2CNC(=O)C[C@@H](C(N)=O)NC(=O)CNC(=O)[C@H](Cc3ccccc3)NC(=O)[C@H](C(C)C)NC(=O)[C@H](CCCNC(=N)N)NC(=O)[C@H](Cc3ccccc3)NC(=O)[C@H](C(C)C)NC2=O)C[C@H]2O[C@]1(C)n1c3ccccc3c3c4c(c5c6ccccc6n2c5c31)C(=O)NC4` ({Staurosporine-Suc-βAla-βAla-βAla-βAla-βAla-βAla-βAla}-[Dap]VFRVFGD-NH2; lactam 1-8), the Activity in assay [16] came out at 33%; in assay [17], 100%; in assay [18] it was 100%; in assay [19], 100%; in assay [20], 100%; in assay [21], 100%. The results for the Activity in assay [22], in assay [23] and in [24] were 100%, 91% and 94%, respectively.
